Calls of active or inactive are those of the source.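 How the source made its calls: active means inhibition of insulin-degrading enzyme persists after dilution, judged irreversible; inactive means inhibition lost or reduced after dilution, judged reversible.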
What follows are molecules tested against Insulin-degrading enzyme (Homo sapiens) (UniProt P14735) (assay: dilution reversibility, CF mutant IDE inhibitors – biochemical, cysteine-free mutant, FRET1 fluorogenic peptide, mechanism study for IDE inhibitor project, late-stage follow-up (AID 624306)). Details: recombinant cysteine-free IDE, FRET1 fluorescence.
Insulin-degrading enzyme (Homo sapiens), sequence (P14735 whole entry, looked up): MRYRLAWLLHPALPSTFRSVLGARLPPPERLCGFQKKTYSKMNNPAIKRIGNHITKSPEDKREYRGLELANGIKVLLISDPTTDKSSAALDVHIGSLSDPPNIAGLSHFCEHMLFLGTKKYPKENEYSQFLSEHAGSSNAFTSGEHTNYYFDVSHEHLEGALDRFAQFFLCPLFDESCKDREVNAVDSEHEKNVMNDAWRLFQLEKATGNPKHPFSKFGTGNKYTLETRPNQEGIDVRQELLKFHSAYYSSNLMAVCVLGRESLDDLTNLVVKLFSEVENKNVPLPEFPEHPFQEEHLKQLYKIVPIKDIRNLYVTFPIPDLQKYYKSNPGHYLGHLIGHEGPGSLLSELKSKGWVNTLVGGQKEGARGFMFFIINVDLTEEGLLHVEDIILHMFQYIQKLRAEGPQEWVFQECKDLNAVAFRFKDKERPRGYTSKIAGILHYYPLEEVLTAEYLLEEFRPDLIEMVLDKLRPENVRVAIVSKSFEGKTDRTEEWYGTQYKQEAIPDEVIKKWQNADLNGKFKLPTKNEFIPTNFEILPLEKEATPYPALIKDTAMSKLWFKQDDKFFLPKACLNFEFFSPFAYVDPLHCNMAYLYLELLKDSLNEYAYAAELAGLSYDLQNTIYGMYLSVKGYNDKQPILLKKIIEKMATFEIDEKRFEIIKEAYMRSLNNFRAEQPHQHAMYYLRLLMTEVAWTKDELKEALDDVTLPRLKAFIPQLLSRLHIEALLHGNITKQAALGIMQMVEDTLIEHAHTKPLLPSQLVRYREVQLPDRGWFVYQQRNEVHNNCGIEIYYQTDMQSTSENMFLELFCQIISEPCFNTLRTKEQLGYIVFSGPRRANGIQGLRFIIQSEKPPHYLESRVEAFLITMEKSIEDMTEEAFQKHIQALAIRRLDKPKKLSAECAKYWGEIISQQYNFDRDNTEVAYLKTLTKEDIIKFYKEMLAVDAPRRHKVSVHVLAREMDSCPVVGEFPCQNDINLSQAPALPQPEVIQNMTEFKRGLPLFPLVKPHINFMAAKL
How it was run: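 Assay system – mutant insulin-degrading enzyme (IDE) · Signal – kinetic fluorescence, 335 nm excitation, 385 nm emission · Doses – top compound dose 100 µM · Timing – kinetic reads every 2 min over 2 h, room temperature · Benchmarks – vehicle wells as high control, enzyme-free wells as low · Repeats – triplicate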

outcome | Compound
inactive | Cc1c(CCC(=O)NCCCn2ccnc2)c(=O)oc2cc3oc4c(c3cc12)CCCC4
inactive | Cn1c(=O)c(C(=O)CN2CCCc3ccccc32)c(N)n(Cc2ccccc2)c1=O
inactive | Cc1cccc(-c2nnc(SCc3nc4ccccc4[nH]3)n2Cc2ccco2)c1
inactive | COc1cccc(-c2nnc(SCc3nc4ccccc4[nH]3)n2Cc2ccco2)c1

The next lines start with the molecule.

Compound | outcome
O=C(Nc1cccc(C(F)(F)F)c1)c1csc(-c2ccncc2)n1 | inactive
COc1cc(/C=C2\SC(=S)N(NC(C)=O)C2=O)ccc1OC(=O)c1ccco1 | inactive
COc1ccc(C(=O)N2CCN(C(=O)C3COc4ccccc4O3)CC2)cc1OC (stereo not given) | inactive
Clc1cccc(-c2nnc(SCc3nc4ccccc4[nH]3)n2Cc2ccco2)c1 | inactive
O=c1c2ccccc2sn1-c1cc(S(=O)(=O)N2CCOCC2)ccc1N1CCOCC1 | active
O=C(O)c1ccccc1NS(=O)(=O)c1cccc(-n2sc3ccccc3c2=O)c1 | active
